Measured values from ChEMBL document CHEMBL1944570, “Discovery of 4''-ether linked azithromycin-quinolone hybrid series: influence of the central linker on the antibacterial activity” (ACS Med Chem Lett, 2011).
In brackets after ≈: the same amount, converted by molar mass.

Assays:
[1] = system: Moraxella catarrhalis; assay: Antibacterial activity against Moraxella catarrhalis by agar microdilution method; assay type: functional
In short: (§1)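 Agar microdilution MIC per NCCLS standards against strains from the Pliva Research Institute culture collection; values in µg/mL. Panel included erythromycin-susceptible strains and strains with inducible or constitutive MLS resistance.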

[2] = Inhibition of Escherichia coli DNA gyrase-mediated supercoiling of relaxed pBR322 DNA
[3] = system: Streptococcus pneumoniae; assay: Antibacterial activity against erythromycin-susceptible Streptococcus pneumoniae by agar microdilution method; assay type: functional
In short: (§2)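 MIC by agar microdilution following NCCLS standards; strains drawn from the PLIVA Research Institute culture collection. MIC reported in μg/mL.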

[4] = system: Staphylococcus aureus; assay: Antibacterial activity against Staphylococcus aureus with inducible resistance to MLS by agar microdilution method; assay type: functional; in short: as §2
[5] = system: Streptococcus pyogenes; assay: Antibacterial activity against constitutive MLS resistant Streptococcus pyogenes by agar microdilution method; assay type: functional; in short: as §2
[6] = system: Streptococcus pyogenes; assay: Antibacterial activity against erythromycin-susceptible Streptococcus pyogenes by agar microdilution method; assay type: functional; in short: as §2
[7] = system: Staphylococcus aureus; assay: Antibacterial activity against ciprofloxacin-resistant Staphylococcus aureus by agar microdilution method; assay type: functional; in short: as §2
[8] = system: Staphylococcus aureus; assay: Antibacterial activity against constitutive MLS resistant Staphylococcus aureus by agar microdilution method; assay type: functional; in short: as §2
[9] = Inhibition of protein synthesis using Escherichia coli S30 extracts preincubated for 10 mins measured after 50 mins by luciferase reporter gene assay; assay type: functional
[10] = Inhibition of Escherichia coli topoisomerase 4-mediated relaxation of supercoiled pBR322 DNA
[11] = system: Staphylococcus aureus; assay: Antibacterial activity against efflux mediated macrolide resistant Staphylococcus aureus by agar microdilution method; assay type: functional; in short: as §2
[12] = system: Staphylococcus aureus; assay: Antibacterial activity against erythromycin-susceptible Staphylococcus aureus by agar microdilution method; assay type: functional; in short: as §1
[13] = system: Haemophilus influenzae; assay: Antibacterial activity against Haemophilus influenzae B0529 by agar microdilution method; assay type: functional; in short: as §1
[14] = system: Streptococcus pyogenes; assay: Antibacterial activity against efflux mediated macrolide resistant Streptococcus pyogenes by agar microdilution method; assay type: functional; in short: as §2
[15] = system: Streptococcus pneumoniae; assay: Antibacterial activity against constitutive MLS resistant Streptococcus pneumoniae by agar microdilution method; assay type: functional; in short: as §2
[16] = system: Streptococcus pneumoniae; assay: Antibacterial activity against efflux mediated macrolide resistant Streptococcus pneumoniae by agar microdilution method; assay type: functional; in short: as §2
[17] = system: Streptococcus pyogenes; assay: Antibacterial activity against Streptococcus pyogenes with inducible resistance to MLS by agar microdilution method; assay type: functional; in short: as §2

SMILES | MIC [1] [µg/mL] | IC50 [2] [µM] | MIC [3] [µg/mL] | MIC [4] [µg/mL] | MIC [5] [µg/mL] | MIC [6] [µg/mL] | MIC [7] [µg/mL] | MIC [8] [µg/mL] | IC50 [9] [µM] | IC50 [10] [µM] | MIC [11] [µg/mL] | MIC [12] [µg/mL] | MIC [13] [µg/mL] | MIC [14] [µg/mL] | MIC [15] [µg/mL] | MIC [16] [µg/mL] | MIC [17] [µg/mL]
CC[C@H]1OC(=O)[C@H](C)[C@@H](O[C@H]2C[C@@](C)(OC)[C@@H](OCCNCCOCCNc3cc4c(=O)c(C(=O)O)cn(C5CC5)c4cc3Cl)[C@H](C)O2)[C@H](C)[C@@H](O[C@@H]2O[C@H](C)C[C@H](N(C)C)[C@H]2O)[C@](C)(O)C[C@@H](C)CN(C)[C@H](C)[C@H]2OC(=O)O[C@@]21C | ≤ 0.125 | 70 | ≤ 0.125 | 0.25 (≈ 0.214 µM) | 0.5 (≈ 0.429 µM) | ≤ 0.125 | 32 (≈ 27.4 µM) | 32 (≈ 27.4 µM) | 0.28 | 60 | 0.25 (≈ 0.214 µM) | ≤ 0.125 | 0.5 (≈ 0.429 µM) | – | – | – | –
CC[C@H]1OC(=O)[C@H](C)[C@@H](O[C@H]2C[C@@](C)(OC)[C@@H](OCCNCCOCCNc3cc4c(=O)c(C(=O)O)cn(C5CC5)c4cc3Cl)[C@H](C)O2)[C@H](C)[C@@H](O[C@@H]2O[C@H](C)C[C@H](N(C)C)[C@H]2O)[C@](C)(O)C[C@@H](C)CN(C)[C@H](C)[C@@H](O)[C@]1(C)O | 0.125 (≈ 0.11 µM) | 60 | ≤ 0.125 | 0.25 (≈ 0.219 µM) | 1 (≈ 0.877 µM) | ≤ 0.125 | ≥ 64 | 64 (≈ 56.1 µM) | 0.35 | 50 | 0.5 (≈ 0.438 µM) | ≤ 0.125 | 0.5 (≈ 0.438 µM) | 0.125 (≈ 0.11 µM) | 0.25 (≈ 0.219 µM) | – | –
CC[C@H]1OC(=O)[C@H](C)[C@@H](O[C@H]2C[C@@](C)(OC)[C@@H](OCCCC(=O)NCCNc3cc4c(cc3F)c(=O)c(C(=O)O)cn4C3CC3)[C@H](C)O2)[C@H](C)[C@@H](O[C@@H]2O[C@H](C)C[C@H](N(C)C)[C@H]2O)[C@](C)(O)C[C@@H](C)CN(C)[C@H](C)[C@@H](O)[C@]1(C)O | 2 (≈ 1.78 µM) | – | 1 (≈ 0.891 µM) | 8 (≈ 7.13 µM) | 16 (≈ 14.3 µM) | 1 (≈ 0.891 µM) | ≥ 64 | 64 (≈ 57 µM) | – | – | 16 (≈ 14.3 µM) | 8 (≈ 7.13 µM) | 8 (≈ 7.13 µM) | 16 (≈ 14.3 µM) | 1 (≈ 0.891 µM) | 4 (≈ 3.56 µM) | 1 (≈ 0.891 µM)
CC[C@H]1OC(=O)[C@H](C)[C@@H](O[C@H]2C[C@@](C)(OC)[C@@H](OCCCC(=O)NCCOCCNc3cc4c(cc3F)c(=O)c(C(=O)O)cn4C3CC3)[C@H](C)O2)[C@H](C)[C@@H](O[C@@H]2O[C@H](C)C[C@H](N(C)C)[C@H]2O)[C@](C)(O)C[C@@H](C)CN(C)[C@H](C)[C@@H](O)[C@]1(C)O | 8 (≈ 6.86 µM) | – | 0.5 (≈ 0.429 µM) | 64 (≈ 54.9 µM) | 4 (≈ 3.43 µM) | 0.25 (≈ 0.214 µM) | ≥ 64 | 64 (≈ 54.9 µM) | – | – | 32 (≈ 27.4 µM) | 16 (≈ 13.7 µM) | 16 (≈ 13.7 µM) | 2 (≈ 1.71 µM) | 8 (≈ 6.86 µM) | 0.25 (≈ 0.214 µM) | 0.25 (≈ 0.214 µM)
CC[C@H]1OC(=O)[C@H](C)[C@@H](O[C@H]2C[C@@](C)(OC)[C@@H](OCCCC(=O)NCCOCCOCCNc3cc4c(=O)c(C(=O)O)cn(C5CC5)c4cc3Cl)[C@H](C)O2)[C@H](C)[C@@H](O[C@@H]2O[C@H](C)C[C@H](N(C)C)[C@H]2O)[C@](C)(O)C[C@@H](C)CN(C)[C@H](C)[C@@H](O)[C@]1(C)O | 2 (≈ 1.63 µM) | – | ≤ 0.125 | 64 (≈ 52.2 µM) | 4 (≈ 3.26 µM) | 0.25 (≈ 0.204 µM) | ≥ 64 | 64 (≈ 52.2 µM) | – | – | 8 (≈ 6.52 µM) | 16 (≈ 13 µM) | 8 (≈ 6.52 µM) | 1 (≈ 0.815 µM) | 64 (≈ 52.2 µM) | 0.25 (≈ 0.204 µM) | 0.5 (≈ 0.408 µM)
CC[C@H]1OC(=O)[C@H](C)[C@@H](O[C@H]2C[C@@](C)(OC)[C@@H](O)[C@H](C)O2)[C@H](C)[C@@H](O[C@@H]2O[C@H](C)C[C@H](N(C)C)[C@H]2O)[C@](C)(O)C[C@@H](C)CN(C)[C@H](C)[C@@H](O)[C@]1(C)O [AZITHROMYCIN] | 0.25 (≈ 0.334 µM) | – | ≤ 0.125 | > 64 | > 64 | ≤ 0.125 | ≥ 64 | > 64 | – | – | > 64 | 1 (≈ 1.34 µM) | 1 (≈ 1.34 µM) | 1 (≈ 1.34 µM) | > 64 | 4 (≈ 5.34 µM) | 8 (≈ 10.7 µM)
O=C(O)c1cn(C2CC2)c2cc(N3CCNCC3)c(F)cc2c1=O [CIPROFLOXACIN] | 0.125 (≈ 0.377 µM) | 0.8 | ≤ 0.125 | ≤ 0.125 | 0.5 (≈ 1.51 µM) | 2 (≈ 6.04 µM) | ≥ 64 | – | > 50 | 3 | ≤ 0.125 | – | ≤ 0.125 | ≤ 0.125 | 0.25 (≈ 0.754 µM) | 0.25 (≈ 0.754 µM) | 0.25 (≈ 0.754 µM)
CC[C@H]1OC(=O)[C@H](C)C(=O)[C@H](C)[C@@H](O[C@@H]2O[C@H](C)C[C@H](N(C)C)[C@H]2O)[C@](C)(OC)C[C@@H](C)C(=O)[C@H](C)[C@H]2N(CCCCn3cnc(-c4cccnc4)c3)C(=O)O[C@]12C [TELITHROMYCIN] | ≤ 0.125 | > 50 | ≤ 0.125 | 0.5 (≈ 0.616 µM) | 4 (≈ 4.93 µM) | ≤ 0.125 | ≥ 64 | > 64 | 0.23 | > 50 | 0.25 (≈ 0.308 µM) | ≤ 0.125 | 1 (≈ 1.23 µM) | 0.25 (≈ 0.308 µM) | – | 0.5 (≈ 0.616 µM) | –
